Compounds with a hit are over-represented: about 1.7% of the library has one in this group of screens.
SR-BI DiI-HDL act: activators of SR-BI mediated DiI-HDL uptake, primary screen, ldlA[mSR-BI] CHO cells, DiI fluorescence; 3 h; 100 = double the neutral-control signal; activation, % at 12.5 µM; 320,000 tested, 0.096% active;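 active = mean replicate activation of at least 60% and every replicate at or above 60%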
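Material – SR-BI-overexpressing, LDLR-lacking CHO cells · Medium – BSA-supplemented, HEPES-buffered Ham's F12, pH 7.4 · Doses – single concentration · Times – compound with DiI-HDL co-incubation, 3 h at 37 °C · Measured by – bottom-read fluorescence, 550/595 nm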
Vif inh: HIV Vif self-association inhibitors, primary screen, imaging, HEK293T, single point | HEK293T cells, Vif self-association by quenched fluorescence, 24 h | 340,000 tested, 0.35% active | AID 602346, 2012 | inhibition, % at 7.49 µM; in the data active = inhibition above about 50%, passing the limit was not always enough
SR-BI DiI inh: inhibitors of SR-BI mediated HDL lipid uptake, primary screen, ldlA[mSR-BI] cells, fluorescence, single point; Scavenger receptor class B member 1 (Mus musculus), Q61009; ldlA[mSR-BI] CHO cells, DiI-HDL uptake fluorescence, 3 h; inhibition, % at 12.5 µM; 320,000 tested, 0.96% active;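 active = mean replicate inhibition of at least 70% and a set share of replicates each scoring 70 or more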
Target sequence (Q61009 whole entry, looked up): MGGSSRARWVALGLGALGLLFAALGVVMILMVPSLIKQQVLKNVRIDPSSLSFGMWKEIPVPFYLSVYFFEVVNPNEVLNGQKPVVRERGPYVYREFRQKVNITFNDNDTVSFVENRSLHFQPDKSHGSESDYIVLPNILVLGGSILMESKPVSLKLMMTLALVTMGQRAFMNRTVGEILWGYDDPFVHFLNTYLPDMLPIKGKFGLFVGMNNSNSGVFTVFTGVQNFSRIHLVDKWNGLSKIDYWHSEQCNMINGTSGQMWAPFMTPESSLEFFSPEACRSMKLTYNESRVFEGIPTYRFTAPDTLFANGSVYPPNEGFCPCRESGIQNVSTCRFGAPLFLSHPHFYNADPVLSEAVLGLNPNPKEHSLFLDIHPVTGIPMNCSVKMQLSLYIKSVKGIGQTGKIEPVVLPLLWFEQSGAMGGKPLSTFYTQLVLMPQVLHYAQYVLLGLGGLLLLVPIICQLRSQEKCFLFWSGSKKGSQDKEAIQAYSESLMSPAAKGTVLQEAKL
C2C12 statin: suppressors of statin myotoxicity in C2C12 myotubes, primary screen, cell-based, single point, plate reader. C2C12 myotubes + simvastatin, ATP luminescence, 48 h; scaled: DMSO 0, geranylgeraniol control 100. rescue of ATP level, % at 7.49 µM. 330,000 tested, 0.78% active. AID 602340, 2012;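 active = mean ATP rescue above about 67%, or every replicate alone reaching that limit, limit read from the data, passing the limit was not always enough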;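 also: myotubes were challenged with 10 µM simvastatin during compound exposure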
DiI quencher: DiI fluorescence quenching in cell-free counter-screen. shares compounds with SR-BI DiI inh. cell-free DiI-HDL fluorescence quenching, 30 min. AC50, µM (doses to about 35 µM). 470 tested, 20% active. AID 540326;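 active = quenching, a falling signal, with AC50 below a set limit tied to the top valid dose, actives reach about 32 µM in these data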
Numbers stand for hits.

Results for CCCN1C(=O)/C(=C/c2ccc(N3CCOCC3)cc2)NC1=S ?
SR-BI DiI-HDL act: inactive; Vif inh: inactive; SR-BI DiI inh: inactive

Results for c1ccc(CCNc2nc(-c3ccncc3)nc3ccccc23)cc1 ?
SR-BI DiI-HDL act: inactive; Vif inh: inactive; SR-BI DiI inh: inconclusive; DiI quencher: inactive

Results for CC(=O)c1c(C)[nH]c(C(=O)N2CCc3ccccc3C2)c1C ?
SR-BI DiI-HDL act: inactive; SR-BI DiI inh: inactive; C2C12 statin: inactive

Results for CCn1c(COc2c(C)cccc2C)nnc1SCC(=O)N1CCN(c2ccccc2)CC1 ?
SR-BI DiI-HDL act: inactive; Vif inh: inactive; SR-BI DiI inh: 79; C2C12 statin: inactive; DiI quencher: inactive

How did COc1ccc(-c2cnc3c(c2)C(=O)N([C@H](C)CO)C[C@H](C)[C@@H](CN(C)S(C)(=O)=O)O3)cc1 do in these assays?
C2C12 statin: inactive

Results for Cc1c(Cl)cccc1S(=O)(=O)N1CCC(C(=O)NNC(=O)C2CC2)CC1 ?
SR-BI DiI-HDL act: inactive; Vif inh: inactive; SR-BI DiI inh: inactive; DiI quencher: inactive

How did CCCCCCOC(=O)Cc1c(C)nc(N)[nH]c1=O do in these assays?
Vif inh: inactive; C2C12 statin: inactive

What do the screens show for `COc1cc(OC)cc(C(=O)N[C@H](C(=O)OCC(=O)c2ccc3c(c2)NC(=O)CO3)C(C)C)c1`?
SR-BI DiI-HDL act: inactive; Vif inh: inactive; SR-BI DiI inh: inactive; C2C12 statin: inactive; DiI quencher: inactive

What do the screens show for `Cc1ccc(S(=O)(=O)N2CCC(C(=O)NNC(=O)c3cccnc3)CC2)cc1`?
SR-BI DiI-HDL act: inactive; Vif inh: inactive; SR-BI DiI inh: inactive; DiI quencher: inactive

Results for CCOc1ccc(NS(=O)(=O)c2ccc(N)cc2)cc1 ?
SR-BI DiI-HDL act: inactive; Vif inh: inactive; SR-BI DiI inh: inactive

What do the screens show for `CCc1cc(CNC(=O)C2CCC(=O)N(CCc3cccc(F)c3)C2)on1` (configuration not stated)?
SR-BI DiI-HDL act: inactive; Vif inh: inactive; SR-BI DiI inh: inactive; C2C12 statin: inactive; DiI quencher: inactive

What do the screens show for `CCOc1ccc(NS(=O)(=O)c2ccc(C(=O)NNC(=O)c3ccccc3O)cc2)cc1`?
SR-BI DiI-HDL act: inactive; Vif inh: inactive; SR-BI DiI inh: 127; C2C12 statin: inactive; DiI quencher: 0.61µM

How did CCCOc1ccc(Cl)cc1/C=C1/C(=O)ON=C1C do in these assays?
SR-BI DiI-HDL act: inactive; Vif inh: inactive; SR-BI DiI inh: inactive; C2C12 statin: inactive

How did COc1ccc(/C=N/Nc2cc(C)nc(-n3nc(C)cc3C)n2)cc1 do in these assays?
SR-BI DiI-HDL act: inactive; Vif inh: inactive; SR-BI DiI inh: inactive

Results for COc1ccc(-c2nc(CN3CCN(c4ncnc5ccccc45)CC3)c(C)o2)c(OC)c1 ?
SR-BI DiI-HDL act: inactive; Vif inh: inactive; SR-BI DiI inh: 72; DiI quencher: inactive

Results for COc1ccc(NC(=O)c2c(Nc3ccccc3)sc(C(=O)c3ccc(F)cc3)c2N)cc1 ?
SR-BI DiI-HDL act: inactive; Vif inh: inactive; SR-BI DiI inh: 122; C2C12 statin: inactive; DiI quencher: 0.18µM

Results for CO[C@H](CN(C)Cc1ccc2c(c1)OCO2)[C@@H](C)CN(C(=O)Nc1ccc(F)cc1)[C@@H](C)CO ?
C2C12 statin: inactive

How did CC[C@H](C)[C@H](NC(=O)c1ccc(Cl)cc1)C(=O)OCC(=O)c1ccc2c(c1)NC(=O)CO2 do in these assays?
SR-BI DiI-HDL act: inactive; Vif inh: inactive; SR-BI DiI inh: 86; C2C12 statin: inactive; DiI quencher: inactive

How did CCN1C(=O)/C(=C/C=C2/Sc3ccc4ccccc4c3N2CCO)SC1=S do in these assays?
SR-BI DiI-HDL act: inactive; Vif inh: inactive; SR-BI DiI inh: inactive

Results for CCCNC(=O)N[C@H]1CC[C@H](CC(=O)NC2CCC2)O[C@H]1CO ?
C2C12 statin: inactive

What do the screens show for `Cc1ccc(S(=O)(=O)Nc2ccccc2C=Nc2cccc(C)c2C)cc1`?
SR-BI DiI-HDL act: inactive; Vif inh: inactive; SR-BI DiI inh: inactive

How did Cc1ccc(S(=O)(=O)N[C@H]2C=C[C@@H](CC(=O)N3CCc4ccccc4C3)O[C@H]2CO)cc1 do in these assays?
C2C12 statin: inactive

Results for CC(C)C(C(=O)OCC(=O)c1ccc2c(c1)NC(=O)CO2)N1C(=O)c2ccccc2C1=O (configuration not stated) ?
SR-BI DiI-HDL act: inactive; Vif inh: inactive; SR-BI DiI inh: inactive; C2C12 statin: inactive; DiI quencher: inactive

What do the screens show for `Cc1ccc(C(=O)COc2cc(O)c3c(=O)cc(-c4ccccc4)oc3c2)cc1`?
SR-BI DiI-HDL act: inactive; Vif inh: inactive; SR-BI DiI inh: 78; C2C12 statin: inactive; DiI quencher: inactive

How did CN1C(=O)c2cc(NC(=O)c3cccc(F)c3)ccc2OC[C@H]2O[C@H](CC(=O)NCc3ccccc3Cl)CC[C@@H]21 do in these assays?
C2C12 statin: inactive

Results for NC(=O)c1cc(-c2ccccc2)sc1NC(=O)CN1CCCCC1 ?
SR-BI DiI-HDL act: inactive; Vif inh: inactive; SR-BI DiI inh: 73; DiI quencher: inactive

How did Cc1cc(/C=C2/C(=O)N(C)C(=S)N2C)ccc1N1CCCC1 do in these assays?
SR-BI DiI-HDL act: inactive; Vif inh: inactive; SR-BI DiI inh: inactive; C2C12 statin: inactive

What do the screens show for `O=C(NNC(=O)c1ccccc1O)c1ccc(S(=O)(=O)Nc2ccccc2)cc1`?
SR-BI DiI-HDL act: inactive; Vif inh: inactive; SR-BI DiI inh: 113; C2C12 statin: inactive; DiI quencher: 0.4µM

What do the screens show for `CCC(=O)Nc1ccccc1-c1nnn(CC(=O)N2c3ccccc3CC2C)n1` (configuration not stated)?
SR-BI DiI-HDL act: inactive; Vif inh: inactive; SR-BI DiI inh: inactive; C2C12 statin: inactive; DiI quencher: inactive

How did CN(Cc1ccc(OC(F)F)cc1)C(=O)c1ccccc1Sc1ccccc1C#N do in these assays?
SR-BI DiI-HDL act: inactive; Vif inh: inactive; SR-BI DiI inh: 85; C2C12 statin: inactive; DiI quencher: inactive

What do the screens show for `COc1ccc(NC(=O)c2cccc(S(=O)(=O)N3CCCC3)c2)cc1OC`?
SR-BI DiI-HDL act: inactive; Vif inh: inactive; SR-BI DiI inh: inactive; C2C12 statin: inactive

Results for O=C(Nc1cccc(F)c1)N1C[C@@H]2[C@H](c3ccccc31)[C@@H](CO)N2C(=O)C1CCOCC1 ?
C2C12 statin: inactive

Bioassay records (PubChem BioAssay)
